KCNQ1 block: inhibitors of human KCNQ1 potassium channel; P51787; CHO-K1 KCNQ1, FluxOR thallium flux fluorescence; stronger effect = higher value; B-score at 10 µM; 310,000 tested, 1.3% active; AID 2642;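 active = compounds whose thallium flux B-score, printed positive for inhibition, exceeds three library SD while starting fluorescence stays within three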;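 also: channel opened by potassium depolarization with thallium stimulus after 20 min compound exposure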
hERG rescue: hERG (human) protection from proarrhythmic block; CHO-hERG, FluxOR thallium flux, dofetilide IC70 present; 310,000 tested, 0.51% active; Q12809; activation (rescue from dofetilide block), less the hit threshold, % at 10 µM;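 active = activation above the mean of controls blocked by dofetilide plus 5 SD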;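 also: thallium influx through hERG after potassium depolarization seen as dye fluorescence rise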
KCNQ1 act: human KCNQ1 channel potentiation or activation. CHO-K1 KCNQ1, thallium flux FluxOR fluorescence; stronger effect = higher value. B-score at 10 µM. 310,000 tested, 0.35% active. AID 2648;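 active = fluorescence ratio B-score, a plate-corrected score, at least three library SD, with initial intensity B-score within 5 SD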
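System: CHO-K1 cells stably expressing KCNQ1 / Medium: assay buffer for compound exposure, DMSO matched across wells / Reagent: thallium- and potassium-containing depolarizing buffer / Compound: one concentration, matched DMSO / Incubation: 20 min compound pretreatment at room temperature / Measured by: kinetic FluxOR fluorescence, 10 s baseline plus 110 s post-stimulus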
KCNK3 block: human KCNK3 channel inhibition, primary screen; O14649; 340,000 tested, 0.84% active; CHO-KCNK3 thallium flux, FluxOR fluorescence; stronger effect = lower value; B-score at 10 µM;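 active = B-score under library mean minus 4 SD, starting fluorescence ratio at most library mean plus 5 SD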;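 also: more negative B-score means stronger inhibition of thallium flux through KCNK3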
KCNK9 inh: inhibitors of human KCNK9 two-pore domain potassium channel; HEK293 KCNK9, FluxOR thallium flux fluorescence; stronger effect = lower value; B-score at 10 µM; 310,000 tested, 1.2% active; AID 488922;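 active = ratio B-score over 3 SD below the library mean, with starting fluorescence within 5 SD of its mean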;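 also: negative B-score means less thallium flux so channel inhibition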
Target sequence (Q9NPC2 whole entry, looked up, the tested form may be a part): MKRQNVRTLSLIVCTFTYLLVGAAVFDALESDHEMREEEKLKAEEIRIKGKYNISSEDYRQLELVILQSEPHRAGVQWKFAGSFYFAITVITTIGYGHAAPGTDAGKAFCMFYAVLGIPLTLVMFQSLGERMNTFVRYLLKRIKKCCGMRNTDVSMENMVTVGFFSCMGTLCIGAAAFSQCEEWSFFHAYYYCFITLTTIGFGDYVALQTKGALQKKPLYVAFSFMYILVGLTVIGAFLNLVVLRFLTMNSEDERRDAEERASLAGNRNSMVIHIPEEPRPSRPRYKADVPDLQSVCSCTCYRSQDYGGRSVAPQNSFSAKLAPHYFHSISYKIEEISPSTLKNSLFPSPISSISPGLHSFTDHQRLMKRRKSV
KCNK9 inh conf: confirmation of human KCNK9 potassium channel inhibitors; shares compounds with KCNK9 inh; inhibition, % at 10 µM; 4,900 tested, 43% active; HEK293 KCNK9 cells, FluxOR thallium flux fluorescence; AID 492992;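 active = thallium signal inhibited by more than 5 SD of the compound-free buffer control wells, on both duplicate plates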;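 also: 0% = assay buffer control wells without compound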
Kir21 sel: mouse Kir2.1 off-target activity of KCNK9 modulators. 4,900 tested, 4% active. Kir2.1 cells, FluxOR thallium flux fluorescence. inhibition, % at 10 µM. AID 492993. shares compounds with KCNK9 inh;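 active = thallium signal drop more than 5 SD beyond the mean of the no-compound control wells, seen in both duplicate plates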;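 also: signal is fluorescence rise after thallium addition divided by baseline fluorescence; plate controls were assay buffer only for no effect and full block by chlorpromazine control for full effect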
HEK293 Tl ctr: second check of KCNK9 modulator effects in non-induced HEK293 cells | AID 492997 | shares compounds with KCNK9 inh | 4,900 tested, 40% active | FluxOR thallium flux | inhibition, % at 10 µM;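 active = thallium signal drop beyond 5 SD of the untreated control mean, on both duplicate plates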;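 also: plate controls were buffer only IC0 wells for no effect and SID17386958 at its maximal inhibitory level for full effect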
KCNK3 inh conf: human KCNK3 channel inhibition, confirmation assay; shares compounds with KCNK3 block; CHO-KCNK3 thallium flux, FluxOR fluorescence; 0% buffer, 100% carvedilol maximal block; ratio percent of control, % at 10 µM; 2,400 tested, 99% active;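 active = ratio percent of control, averaged over triplicates, above buffer control mean plus 5 SD, cut at about 64% in these data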;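 also: ratio is the fluorescence rise from min to max over baseline after thallium stimulus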
KCNK3 uninduced: KCNK3 inhibitor counter-screen hit in non-induced cells | shares compounds with KCNK3 block | 2,400 tested, 40% active | AID 651747 | thallium flux ratio (lower = more inhibition) at 10 µM | non-induced KCNK3 parental cells, FluxOR thallium flux; stronger effect = lower value;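 active = thallium flux ratio, averaged over three wells, more than 5 SD below the buffer control mean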;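 also: host cells are CHO cells without KCNK3 induction; ratio is peak minus trough fluorescence over baseline then normalized to buffer controls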
Active calls of the source: *; i = inactive; . = no result given. In the library only some 3.1% were active in any assay of this set; here they are far more common.

SMILES	KCNQ1 block	hERG rescue	KCNQ1 act	KCNK3 block	KCNK9 inh	KCNK9 inh conf	Kir21 sel	HEK293 Tl ctr	KCNK3 inh conf	KCNK3 uninduced
O=C(c1ccco1)N1c2ccccc2Sc2ccccc21	i	-9.2	i	-9.23*	-9.4*	31.0%*	i	30.5%*	116.3*	i
CCOC(=O)C(C)Sc1cc(CS(=O)(=O)c2ccccc2)nc(-c2ccccc2)n1 (centres undefined)	i	-7.6	i	-8.76*	-10.3*	58.0%*	i	28.0%*	125.0*	i
COc1ccc(-c2nnc(NC(=O)c3ccc(S(=O)(=O)N4CCc5ccccc5C4)cc3)o2)cc1	i	-1.6	i	i	i	i	i	i	.	.
Cc1nc(SC(C)C(=O)Nc2cccc(C(F)(F)F)c2)c2c(C)c(C(=O)O)sc2n1 (centres undefined)	i	-10.7	i	i	i	.	.	.	.	.
CC(C)(C)c1ccc(/C=C/C(=O)N2CCc3ccccc3C2)cc1	13*	-4.2	i	-11.3*	i	i	i	26.5%*	124.3*	0.153*
Oc1cc2c(cc1C(c1ccc(Cl)c(Cl)c1)N1CCCC1)OCO2 (centres undefined)	i	-19.2	i	-12.4*	-8.7*	i	i	41.0%*	136.3*	0.15*
Cc1cnc(C(=O)OC(C(=O)c2c[nH]c3ccccc23)c2ccccc2)cn1 (centres undefined)	i	-6.8	i	-10.6*	-19.7*	78.5%*	i	35.0%*	108.0*	i
CCc1noc(C)c1C(=O)N1CCSC1=Nc1cccc(Cl)c1C	6*	-16.7	i	-11*	-8.93*	63.5%*	i	42.0%*	113.3*	i
CCn1cc(C(=O)Nc2cccc(C)c2)c(=O)c2ccc(C)nc21	i	-1.9	i	.	i	.	.	.	.	.
Cc1ccc(CSc2nc3ccccc3c(=O)n2Cc2ccco2)cc1	i	-8.9	i	-8.93*	-17.7*	80.5%*	i	45.0%*	115.3*	0.158*
COc1ccc(C2=NCC(CSc3nnc(-c4ccc5c(c4)OCO5)o3)S2)cc1 (centres undefined)	i	-13.2	i	i	i	i	i	i	.	.
O=C1Nc2ccc3c(c2C1=Cc1cc2c(cc1Br)OCO2)OCO3	.	.	.	i	.	.	.	.	.	.
COc1ccc(C(=O)OC(C(=O)c2ccccc2)c2ccccc2)cc1 (centres undefined)	i	-4.1	i	-9.6*	-18.6*	77.0%*	i	46.5%*	115.3*	i
N#CCC(=O)Nc1ccc(C(=O)OCc2ccccc2Oc2ccccc2)cc1	i	-13.9	i	-10.2*	-10.7*	57.5%*	i	25.0%*	115.0*	0.151*
C=CCC(c1ccccc1F)N(CCN1CCOCC1)C(=O)Nc1cccc(Cl)c1 (centres undefined)	i	-14.4	i	-8.94*	-12.9*	57.0%*	i	39.5%*	127.3*	0.14*
CCN1CCN(CC(=O)Nc2ccc(S(=O)(=O)N3C(C)CCCC3C)cc2)CC1 (centres undefined)	i	-8.1	i	i	i	.	.	.	.	.
CCCCn1c(N)c(N(CCOC)C(=O)c2ccc(C)c(S(=O)(=O)N3CCCCC3)c2)c(=O)[nH]c1=O	i	-13.3	i	i	i	.	.	.	.	.
Cc1cc(NC(=O)C(C)Oc2ccc(Cl)cc2Cl)no1 (centres undefined)	i	-6.4	i	i	i	.	.	.	.	.
COCCn1c(SCc2ccc(OC)c(F)c2)nc2ccccc2c1=O	i	-15.1	i	-11.9*	-16.1*	79.0%*	i	64.5%*	106.0*	i
CC(=O)c1cc(C(=O)N2CCCC(C(=O)c3ccc(Cl)cc3)C2)cs1 (centres undefined)	i	-5.6	i	i	i	.	.	.	.	.

Compound activity: PubChem, Johns Hopkins Ion Channel Center
